Rows were chosen to be rich in hits. Some 7.2% of all compounds tested hit in one or more screens of this group.
PLAP act: activates human placental alkaline phosphatase; purified PLAP enzyme, luminescent substrate read-out; active compounds read high; activation fold at 20 µM; actives 1.2% (n = 96,000); AID 696; in the data active means activation fold above about 2
Target sequence (P05187 whole entry, looked up): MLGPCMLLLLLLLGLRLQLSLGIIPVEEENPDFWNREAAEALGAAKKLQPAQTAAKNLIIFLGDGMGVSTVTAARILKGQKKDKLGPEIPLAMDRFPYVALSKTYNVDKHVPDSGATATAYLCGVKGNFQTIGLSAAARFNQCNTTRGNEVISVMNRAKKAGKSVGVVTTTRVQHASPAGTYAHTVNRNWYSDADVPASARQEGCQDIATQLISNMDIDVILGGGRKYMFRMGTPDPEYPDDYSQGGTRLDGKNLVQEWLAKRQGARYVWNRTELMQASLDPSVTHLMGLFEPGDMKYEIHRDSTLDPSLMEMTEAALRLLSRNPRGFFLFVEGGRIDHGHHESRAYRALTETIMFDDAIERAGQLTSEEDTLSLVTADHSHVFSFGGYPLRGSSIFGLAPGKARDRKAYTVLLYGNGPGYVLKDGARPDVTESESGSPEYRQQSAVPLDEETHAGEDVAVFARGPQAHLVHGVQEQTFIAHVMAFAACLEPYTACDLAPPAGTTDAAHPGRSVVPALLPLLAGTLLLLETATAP
E coli WT exp: E. coli BW25113 growth inhibition, expanded screen; OD600 absorbance; growth inhibition, % at 100 µM; AID 710; actives 0.15% (n = 98,000);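 active means growth inhibition above about 50% at one test dose, limit read from the data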;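 further: growth measured after 20 h incubation at 37 °C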
tolC growth inh: E. coli tolC mutant growth inhibition. E. coli BW25113 tolC mutant growth, OD615. growth inhibition, % at 10 µM (by protocol). actives 2.2% (n = 65,000). AID 573;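 active means growth inhibition at or above a cutoff equal to the mean over every tested compound plus 3 SD, cut at about 60% in these data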;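 further: growth measured after 20 h incubation at 37 °C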
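Test system – E. coli BW25113 ΔtolC::kan, tolC deletion mutant strain · Detection – OD at 615 nm · Buffer or medium – LB with kanamycin 50 µg/mL · Times – 20 h compound exposure of bacteria at 37 °C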
PostGolgi ctrl: growth of the yeast control strain, post-Golgi counter-screen. efflux-deficient yeast background strain, growth absorbance A615, 16 h. inhibition, % at 10 µM. actives 5% (n = 98,000). AID 738
PostGolgi yeast: growth inhibition of a yeast mutant, post-Golgi transport screen. post-Golgi transport phenotypic cell assay. inhibition, % at 10 µM. actives 0.9% (n = 98,000). AID 739;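 further: yeast cells grown in 1536-well plates; yeast grown about 18 h at 30C before absorbance read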
* marks the source's active call; other numbers are inactive results; x = no result shown. Unless noted, no stated cut-off is given here; in the data, active means inhibition above about 30%; inactive means the rest.

SMILES	PLAP act	E coli WT exp	tolC growth inh	PostGolgi ctrl	PostGolgi yeast
Cc1cccn2c(=O)c3cc(C(=O)NC(C)c4ccccc4)c(=N)n(CCCn4ccnc4)c3nc12 (stereo not drawn)	x	x	18	x	x
COc1ccc(C(=O)Nc2nc(C)c(C(=O)N(C)C)s2)cc1OC	1.1	0	-7	34*	9
Cc1ccc(S(=O)(=O)N(C)CC(O)Cn2c3ccccc3c3ccccc32)cc1 (stereo not drawn)	1.7	-3	x	80*	0
CCC1C(=O)N(c2nc(C)cc(C)n2)N=C1C (stereo not drawn)	1.2	3	x	5	0
O=C(NCC(c1cccnc1)N1CCN(c2ccccc2)CC1)C1CCCCC1 (stereo not drawn)	1.1	5	-18	7	46*
O=C(Nc1cccc(C(F)(F)F)c1)c1ccc(Cn2cc(Br)cn2)o1	0.9	14	x	38*	6
CCC(C)(C)n1nnnc1C(c1ccc2ncccc2c1)N1CCN(Cc2ccc3c(c2)OCO3)CC1 (stereo not drawn)	2.1*	10	23	3	0
O=S(=O)(c1ccc(Br)s1)N1CCN(c2ccccn2)CC1	0.8	2	14	51*	2
COCCC(=O)NC12CC3CC(CC(C3)C1)C2	1	9	-8	35*	-7
COc1ccc(CN2CCOCC2)c(C)c1C	1	8	-15	3	-3
CCn1c(SCC(=O)NNC(=O)Cc2ccccc2)nnc1-c1ccccc1	2.4*	4	x	4	9
CC1(C)C(=O)C2(CCCCC2)C(=O)OC1c1ccc(O)cc1 (stereo not drawn)	1	11	37	9	4
Cc1cccc(-n2c(CCCN3C(=O)c4ccccc4C3=O)nc3ccccc3c2=O)n1	1	-5	15	1	1
Cc1nn(-c2nc3ccccc3s2)c(N)c1-c1ccccc1	1.4	1	-2	3	-2
Cc1ccc(C(C)NC(=O)/C(C#N)=C\c2c(C)[nH]c3ccccc23)cc1 (stereo not drawn)	0.8	-2	x	59*	-2
CCCn1c(=O)c(C(=O)Nc2ccccc2C(=O)OCC)c(O)c2ccccc21	1.3	-17	0	-9	-6
Cc1ccc(-n2ncc(C#N)c2/N=C/N2CCOCC2)cc1	0.8	-2	-5	2	23
Cc1ccsc1C(=O)N(c1nc2ccccc2s1)c1c(C)cccc1C	1.1	-11	x	18	13
O=C(CN1CCOCC1)Nc1nc(-c2ccc3c(c2)CCN3S(=O)(=O)c2ccccc2)cs1	2*	-10	8	11	5
COCc1nnc(NC(=O)c2ccc(S(=O)(=O)N3CCCCCC3)cc2)o1	1.4	4	74*	10	-5
CCOC(=O)c1nnc(-c2ccccc2)nc1Oc1ccccc1Cl	1	-8	x	31*	10
Cc1ccc(C(=O)Nc2ccc3nccnc3c2)cc1	0.9	-13	x	0	6
N=c1c2c(-c3ccccc3)c(-c3ccccc3)oc2ncn1CCN1CCOCC1	1.5	3	40	72*	1
Clc1ccc(Cl)c(-c2ccc(/C=N/c3ncn[nH]3)o2)c1	0.9	6	1	12	4
O=C(NCC(c1cccs1)N1CCOCC1)c1ccc(Cl)s1 (stereo not drawn)	1.1	-2	-5	2	-4
SMILES	PLAP act	E coli WT exp	tolC growth inh	PostGolgi ctrl	PostGolgi yeast
O=C(C[n+]1cc2ccccc2c2ccccc21)c1ccccc1	x	11	x	33*	-1
Cc1ccc2nc(CSc3nnc(Cc4cccs4)n3C3CCCCC3)cc(=O)n2c1	1.8	5	9	39*	-2
O=C(NC12CC3CC(CC(C3)C1)C2)N1CCN(c2nc(-c3ccccc3)cs2)CC1	1	-5	x	42*	2
CC(=O)Nc1nc(C=C(Cl)Cl)cs1	1	19	14	33*	10
Cc1ccc(CNc2cc(-c3nn4c(C)nnc4s3)ccc2C)s1	0.8	-7	7	32*	8
COc1ccc(Nc2cc(C)nc3nc(C)nn23)c(OC)c1	x	x	-5	x	x
Cn1c(N2CCOCC2)nc(-c2ccccc2)c1-c1ccccc1	1.6	9	30	11	-2
COc1cc(-c2nn3c(COc4ccccc4)nnc3s2)cc(OC)c1OC	0.8	-6	7	12	4
CSc1nc(N)nc(SCC(=O)C23CC4CC(CC(C4)C2)C3)c1C#N	x	-11	11	60*	12
CCOC(=O)c1sc2ncnc(N3CCN(C(=O)OCC)CC3)c2c1C	1.5	8	4	36*	3
O=C1[C@@H]2C(c3ccccc3Cl)=NO[C@@H]2C(=O)N1Cc1ccccc1	1.2	7	-7	5	9
Cc1cc(N2CCN(c3nc(N4CCOCC4)nc4ccccc34)CC2)c2ccccc2n1	x	x	-1	x	x
O=C(O)C1CCCN1S(=O)(=O)c1ccc2[nH]c(=O)c(=O)[nH]c2c1 (stereo not drawn)	0.9	-8	-3	13	5
N#Cc1c(-c2cccs2)cc(C2CC2)nc1SCC(N)=O	1	-4	x	4	-1
O=c1ccccn1Cc1c(F)cccc1Cl	0.8	7	x	-14	3
O=C1C(NS(=O)(=O)c2cccs2)=C(N2CCN(c3ccccc3)CC2)C(=O)c2ccccc21	1.3	-4	x	57*	17
CCOc1ccc(-c2[nH]ncc2Oc2ccccc2OCC)c(O)c1	2.5*	22	95*	57*	91*
Cc1c(NC(=O)CSc2nc3ccccc3[nH]2)c(=O)n(-c2ccccc2)n1C	2.2*	6	-1	0	-2
Cc1ccc(NC(=O)Cn2cncc2-c2ccc([N+](=O)[O-])cc2)cc1C	1.1	-10	x	33*	1
COc1ccc(OC)c(C(O)c2nc3ccccc3n2C(C)C)c1 (stereo not drawn)	1	-2	16	6	1
COc1ccc(C(=O)CN2C(=O)C(C)(C)Oc3ccc(C(=O)N4CCCCCC4)cc32)cc1	1.4	9	14	13	-4
COC(=O)c1c(NC(=O)CCc2ccc(C)o2)sc(C)c1C	1	1	61*	5	4
c1ccc(CCNc2ncnc3nc[nH]c23)cc1	2.2*	1	1	8	1
Cc1nnc(NC(=O)CSc2nnc(Cc3ccccc3)n2-c2ccccc2)s1	1.4	0	5	13	-2
Fc1ccc(C2=Nn3c(Cc4ccccc4F)nnc3SC2)cc1	0.9	-7	x	1	-6
CC(=O)c1nc2ccccc2n1S(=O)(=O)c1ccc(Cl)cc1	1	1	-14	10	-1
CN(c1ccc(O)cc1)c1nc(-c2ccccc2)cs1	x	x	98*	x	x
CC(=O)Nc1cccc(-c2nnc(SCc3ccccc3C#N)n2C)c1	0.8	-3	2	0	-1
CCN(CC)S(=O)(=O)c1cccc(-c2nnc(SCc3nnc(-c4cccs4)o3)n2N)c1	1.8	-3	6	6	-14
S=C(NCc1ccco1)N1CCN(Cc2ccc(Cl)cc2Cl)CC1	1.1	-3	x	32*	8

High-throughput results: PubChem, several laboratories
